Test results published in ChEMBL document CHEMBL4406880, “Design, synthesis, and bioactivity of dihydropyrimidine derivatives as kinesin spindle protein inhibitors” (Bioorg Med Chem, 2019).

Key:
Format in all cases: functional
SK-MEL-2 = assay: Growth inhibition of human SK-MEL-2 cells assessed as cell viability at 0.001 uM incubated for 48 hrs by sulforhodamine B assay relative to control; details: SK-MEL-2, 48 h, read-out: Activity
NCI-H460 = assay: Growth inhibition of human NCI-H460 cells assessed as cell viability at 0.001 uM incubated for 48 hrs by sulforhodamine B assay relative to control; details: NCI-H460, 48 h, read-out: Activity
SF-539 = assay: Growth inhibition of human SF539 cells assessed as cell viability at 0.001 uM incubated for 48 hrs by sulforhodamine B assay relative to control; details: SF-539, 48 h, read-out: Activity
HT-29 [1] = assay: Growth inhibition of human HT-29 cells assessed as cell viability at 0.001 uM incubated for 48 hrs by sulforhodamine B assay relative to control; details: HT-29, 48 h, read-out: Activity
SR [2] = assay: Growth inhibition of human SR cells assessed as cell viability at 1 uM incubated for 48 hrs by sulforhodamine B assay; details: read-out: Activity
SW-620 = assay: Growth inhibition of human SW620 cells assessed as cell viability at 0.1 uM incubated for 48 hrs by sulforhodamine B assay; details: SW-620, 48 h, read-out: Activity
NCI-H522 = assay: Growth inhibition of human NCI-H522 cells assessed as cell viability at 1 uM incubated for 48 hrs by sulforhodamine B assay; details: NCI-H522, 48 h, read-out: Activity
SNB-75 [3] = assay: Cell cycle arrest in human SNB75 cells assessed as accumulation in S phase at 2 uM incubated for 24 hrs by propidium iodide based flow cytometry (reference value: 33.92 %)
Method in brief: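 SNB-75 cells were exposed to 2 µM for 24 h at 37 °C, 5% CO2, then washed with PBS and fixed in 70% ethanol on ice for 15 min. They were stained 1 h at room temperature with 50 µg/mL propidium iodide, 0.1 mg/mL RNase A and 0.05% Triton X-100. DNA content was read by flow cytometry to give the % of cells in pre-G1, G0/G1, S and G2/M.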

HCC 2998 = assay: Growth inhibition of human HCC2998 cells assessed as cell viability at 1 uM incubated for 48 hrs by sulforhodamine B assay; details: HCC 2998, 48 h, read-out: Activity
DU-145 = assay: Growth inhibition of human DU145 cells incubated for 48 hrs by sulforhodamine B assay; details: DU-145, 48 h
Method in brief: (§1)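 NCI-60 five-dose mode: five tenfold dilutions (0.01, 0.1, 1, 10, 100 µM) are applied for 48 h to cells in RPMI 1640 with 5% FBS at 37 °C. Endpoint is TCA fixation with sulforhodamine B read at 515 nm. % growth comes from the 0 h and control absorbances. GI50 is the concentration giving a 50% reduction in net cell growth.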

SR [4] = assay: Growth inhibition of human SR cells assessed as cell viability at 100 uM incubated for 48 hrs by sulforhodamine B assay; details: read-out: Activity
M14 = assay: Growth inhibition of human M14 cells incubated for 48 hrs by sulforhodamine B assay; details: M14, 48 h
Method in brief: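 NCI-60 five-dose SRB assay in RPMI 1640 with 5% FBS, 37 °C, 5% CO2. Compound given at five tenfold dilutions, 0.01–100 µM, for 48 h. Adherent cells fixed with TCA, suspension cells with 16% final TCA. Bound SRB read at 515 nm and growth calculated against time-zero and untreated controls. GI50 taken from dose–response curves as the concentration giving a 50% decrease in net cell growth.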

NCI-H322M [5] = assay: Growth inhibition of human NCI-H322M cells assessed as cell viability at 1 uM incubated for 48 hrs by sulforhodamine B assay; details: read-out: Activity
HT-29 [6] = assay: Growth inhibition of human HT-29 cells assessed as cell viability at 100 uM incubated for 48 hrs by sulforhodamine B assay; details: HT-29, 48 h, read-out: Activity
OVCAR-8 = assay: Growth inhibition of human OVCAR8 cells assessed as cell viability at 0.1 uM incubated for 48 hrs by sulforhodamine B assay; details: OVCAR-8, 48 h, read-out: Activity
SNB-75 [7] = assay: Induction of apoptosis in human SNB75 cells assessed as late apoptotic cells at 2 uM incubated for 24 hrs by annexin V FITC and propidium iodide based flow cytometry (reference value: 0.59 %)
HCT-15 [8] = assay: Growth inhibition of human HCT15 cells assessed as cell viability at 1 uM incubated for 48 hrs by sulforhodamine B assay; details: HCT-15, 48 h, read-out: Activity
HOP-92 = assay: Growth inhibition of human HOP92 cells assessed as cell viability at 100 uM incubated for 48 hrs by sulforhodamine B assay; details: HOP-92, 48 h, read-out: Activity
OVCAR-4 = assay: Growth inhibition of human OVCAR4 cells assessed as cell viability at 0.1 uM incubated for 48 hrs by sulforhodamine B assay; details: OVCAR-4, 48 h, read-out: Activity
NCI-H322M [9] = assay: Growth inhibition of human NCI-H322M cells incubated for 48 hrs by sulforhodamine B assay
Method in brief: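 NCI-60 five-dose assay, SRB end-point, same culture conditions. Compound is tested at tenfold dilutions of 0.01, 0.1, 1, 10 and 100 µM for 48 h at 37 °C, with DMSO/PBS vehicle controls. Percentage growth at each concentration is taken against untreated cells and a time-zero plate. GI50 is 50% net growth decrease, TGI is total growth inhibition, and LC50 is 50% loss of initial cells.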

786-0 = assay: Growth inhibition of human 786-0 cells assessed as cell viability at 1 uM incubated for 48 hrs by sulforhodamine B assay; details: 786-0, 48 h, read-out: Activity; method in brief: as §1
SK-MEL-5 = assay: Growth inhibition of human SK-MEL-5 cells assessed as cell viability at 0.001 uM incubated for 48 hrs by sulforhodamine B assay relative to control; details: SK-MEL-5, 48 h, read-out: Activity
HCT-15 [10] = assay: Growth inhibition of human HCT15 cells assessed as cell viability at 100 uM incubated for 48 hrs by sulforhodamine B assay; details: HCT-15, 48 h, read-out: Activity
BT-549 = assay: Growth inhibition of human BT549 cells assessed as cell viability at 100 uM incubated for 48 hrs by sulforhodamine B assay; details: BT-549, 48 h, read-out: Activity

CC1=C(C(=O)OCc2ccccc2)C(c2ccc3c(c2)OCO3)n2c(nc3ccccc32)N1 (racemic)
viability at 0.001 µM (SK-MEL-2): 97% | viability at 0.001 µM (NCI-H460): 98% | viability at 0.001 µM (SF-539): 91% | viability at 0.001 µM (HT-29 [1]): 98% | viability at 1 µM (SR [2]): 52% | viability at 0.1 µM (SW-620): 89% | viability at 1 µM (NCI-H522): 3% | Activity (SNB-75 [3]): 27.89% | viability at 1 µM (HCC 2998): 59% | GI50 (DU-145; read-out: GI50): 0.59 µM | CC50 (DU-145; read-out: LC50 (the source's name)): > 100 µM | TGI (DU-145; read-out: TGI): > 100 µM | GI50 (DU-145; read-out: pGI50 (converted)): 0.589 µM | CC50 (DU-145; read-out: pLC50 (the source's name) (converted)): > 100 µM | TGI (DU-145; read-out: pTGI): > 100 µM | viability at 100 µM (SR [4]): 38% | GI50 (M14; read-out: GI50): 0.46 µM | LC50 (50% net cell kill) (M14; read-out: LC50): > 100 µM | TGI (M14; read-out: TGI): > 100 µM | GI50 (M14; read-out: pGI50 (converted)): 0.468 µM | LC50 (50% net cell kill) (M14; read-out: pLC50 (converted)): > 100 µM | TGI (M14; read-out: pTGI): > 100 µM | viability at 1 µM (NCI-H322M [5]): 48% | viability at 100 µM (HT-29 [6]): 5% | viability at 0.1 µM (OVCAR-8): 97% | Activity (SNB-75 [7]): 15.12% | viability at 1 µM (HCT-15 [8]): 25% | viability at 100 µM (HOP-92): 53% | viability at 0.1 µM (OVCAR-4): 90% | LC50 (concentration killing 50% of initial cells) (NCI-H322M [9]; read-out: LC50): > 100 µM | TGI (NCI-H322M [9]; read-out: TGI): > 100 µM | LC50 (concentration killing 50% of initial cells) (NCI-H322M [9]; read-out: pLC50 (converted)): > 100 µM | TGI (NCI-H322M [9]; read-out: pTGI): > 100 µM | viability at 1 µM (786-0): 27% | viability at 0.001 µM (SK-MEL-5): 98% | viability at 100 µM (HCT-15 [10]): 19% | viability at 100 µM (BT-549): 35%
